NadD inh: inhibitors of S. aureus NadD, primary screen, biochemical, colorimetric, uHTS; Nicotinate-nucleotide adenylyltransferase NadD (Staphylococcus aureus N315); purified NadD enzyme, colorimetric absorbance read-out; inhibition, % at 20 µM; hit rate 0.78% among 360,000; AID 602399, 2012; in the data active means inhibition above about 26%
ABHD5 PLIN5 PPI: ABHD5-PLIN5 interaction inhibitors, primary screen, cell lysate, split luciferase complementation, luminescence. Perilipin-5 (Homo sapiens) + 1-acylglycerol-3-phosphate O-acyltransferase ABHD5 (Homo …. Split G. princeps luciferase complementation, 4 h. inhibition, % at 4 µM. hit rate 0.78% among 360,000. AID 602281, 2012;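 active means inhibition above the mean inhibition across every tested compound plus 3 SD, cut at about 22% in these data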;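 further: 0% = DMSO only wells and the 100% control is not disclosed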
Rpn11 inh: Rpn11 (PSMD14) deubiquitinase inhibitors, primary screen, biochemical, fluorescence polarization, uHTS. 26S proteasome non-ATPase regulatory subunit 14 (Homo sapiens), O00487. human 26S proteasome, Ub4-pepOG fluorescence polarization; 20S core pre-blocked with epoxomicin. inhibition, % at 20 µM. hit rate 0.59% among 360,000;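 active means inhibition at 20 µM, scaled to each plate's controls, above about 33%, limit read from the data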
Target sequence (O00487 whole entry, looked up): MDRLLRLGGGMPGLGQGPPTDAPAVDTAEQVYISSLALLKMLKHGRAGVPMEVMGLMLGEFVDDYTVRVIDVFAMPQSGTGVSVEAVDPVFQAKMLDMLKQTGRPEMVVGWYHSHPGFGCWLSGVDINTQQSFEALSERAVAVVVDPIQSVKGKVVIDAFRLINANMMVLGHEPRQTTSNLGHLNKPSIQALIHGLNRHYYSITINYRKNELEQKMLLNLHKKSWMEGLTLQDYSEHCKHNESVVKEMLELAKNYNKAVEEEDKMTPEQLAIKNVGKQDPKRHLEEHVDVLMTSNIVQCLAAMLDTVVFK
Rin1-Abl PPI inh: inhibitors of Rin1-Abl protein binding, primary screen, biochemical, TR-FRET; AID 588664, 2011; inhibition, % at 7.35 µM; hit rate 0.4% among 360,000; in the data active means inhibition above about 5%, passing the limit was not always enough
XiGFP reactiv: activators of inactive X chromosome reactivation, primary screen, imaging, XiGFP fibroblasts, GFP high-content imaging, set 2 | XiGFP mouse fibroblasts, % GFP-positive cells imaging, 3 d; cells co-treated with 5-aza-dC sensitizer; scaled so ellipticine positive control = 100% | activation, % at 7.58 µM | hit rate 0.055% among 360,000 | AID 743238, 2013;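 active means mean normalized replicate activation at least 10% and every replicate at or above 10%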;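 further: 0% = median of on-plate neutral control wells and 100% = ellipticine 6 µM median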
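Assay system – SV40-immortalized XiGFP fibroblast cells, line 68-5-11 · Buffer or medium – DMEM supplemented with 5-aza-dC as sensitizing agent · Dosing – one concentration, pinned · Benchmarks – positive control ellipticine, 6 µM final · Times – 3 days compound exposure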
NadD conf: inhibitors of S. aureus NadD, confirmation, biochemical, colorimetric, single concentration. shares compounds with NadD inh. purified S. aureus NadD, colorimetric enzyme assay. inhibition, % at 20 µM. hit rate 13% among 2,000; in the data active means inhibition mostly above about 42%, no sharp cut-off; inactive means mostly below about 42%
* = called active by the depositor. Shown are actives, neighbours in structure and some others; about 1.9% of the full set was active somewhere.

How did Cc1cc2nc(-c3ccc(SCC(=O)Nc4ccc(S(=O)(=O)NC5CC5)cc4)nc3)[nH]c2cc1C do in these assays?
NadD inh: 40.3*; ABHD5 PLIN5 PPI: -5.5; Rpn11 inh: 18.9; Rin1-Abl PPI inh: -3.9; XiGFP reactiv: 0.1; NadD conf: 43.5

How did COc1cccc(C(=O)Nc2ccc3c(c2)C(=O)N(C)C[C@@H](OC)[C@H](C)CN(CC2CC2)[C@@H](C)CO3)c1 do in these assays?
XiGFP reactiv: 0.0

Results for COC(=O)[C@H](CC(C)C)N1Cc2cc(OC)cc(OC)c2-c2ccccc2S1(=O)=O ?
NadD inh: 36.6*; ABHD5 PLIN5 PPI: 7.2; Rpn11 inh: 3.7; Rin1-Abl PPI inh: 2.9; XiGFP reactiv: 0.0; NadD conf: 48.5*

How did O=C(c1ccncc1)N1CC2(C1)[C@H](c1ccccc1)[C@H](CO)N2Cc1ccccn1 do in these assays?
XiGFP reactiv: 0.0

Results for Cn1cnc(S(=O)(=O)N[C@H]2C=C[C@@H](CC(=O)NCC3CC3)O[C@@H]2CO)c1 ?
XiGFP reactiv: -0.3

Results for Cc1ccc(S(=O)(=O)/C(C#N)=C/c2c(N3CCN(Cc4ccccc4)CC3)nc3ccccn3c2=O)cc1 ?
NadD inh: 47.3*; ABHD5 PLIN5 PPI: 12.0; Rin1-Abl PPI inh: -5.5; XiGFP reactiv: 0.0; NadD conf: 12.6

How did Clc1cccc(N2CCN(CCCN3CCN(c4ccccc4)CC3)CC2)c1 do in these assays?
NadD inh: -4.2; ABHD5 PLIN5 PPI: -0.5; Rpn11 inh: -2.5; Rin1-Abl PPI inh: 0.8; XiGFP reactiv: -0.1

Results for O=C1c2ccccc2C(=O)N1CCc1c(-c2[nH]c3ccccc3c2CCN2C(=O)c3ccccc3C2=O)[nH]c2ccccc12 ?
NadD inh: 31.1*; ABHD5 PLIN5 PPI: 2.1; Rpn11 inh: 2.7; Rin1-Abl PPI inh: -0.4; XiGFP reactiv: 0.2; NadD conf: 3.1

What do the screens show for `C[C@@H]1CN([C@H](C)CO)S(=O)(=O)c2ccc(C3=CCCC3)cc2O[C@@H]1CN(C)Cc1cncnc1`?
XiGFP reactiv: -0.9

How did O=C(C[C@@H]1C=C[C@H](NS(=O)(=O)c2ccccc2)[C@H](CO)O1)NCc1ccncn1 do in these assays?
XiGFP reactiv: 0.4

Results for O=C(c1cccc(S(=O)(=O)N2CCN(c3ccc(F)cc3)CC2)c1)N1CCN(c2ccccc2O)CC1 ?
NadD inh: 38.1*; ABHD5 PLIN5 PPI: 2.7; Rpn11 inh: -4.1; Rin1-Abl PPI inh: 5.0; XiGFP reactiv: 0.1; NadD conf: 8.8

Results for C[C@@H]1CN([C@@H](C)CO)S(=O)(=O)c2ccc(C#CC3CC3)cc2O[C@H]1CN(C)C(=O)C1CCCCC1 ?
XiGFP reactiv: 0.0

How did O=C(CN1CCN(Cc2ccccc2)CC1)Nc1cccc(S(=O)(=O)N2CCCCCC2)c1 do in these assays?
NadD inh: -9.2; ABHD5 PLIN5 PPI: 5.3; Rpn11 inh: -3.2; Rin1-Abl PPI inh: 1.4; XiGFP reactiv: -0.1

What do the screens show for `Cc1cc2nc(-c3ccccc3)c(Cc3cccc(Cl)c3)n2c(C)c1Br`?
NadD inh: 37.5*; ABHD5 PLIN5 PPI: -1.3; XiGFP reactiv: -0.1; NadD conf: 25.5

How did CC1CCCC(C)N1c1nnc(NC(=O)c2cc(-c3ccc(Br)cc3)on2)s1 (stereo unspecified) do in these assays?
NadD inh: 41.1*; ABHD5 PLIN5 PPI: -1.3; Rpn11 inh: 33.8; Rin1-Abl PPI inh: -1.5; XiGFP reactiv: 0.5; NadD conf: 20.3

Results for CC(C)c1ccc(OCC(=O)NNC(=S)NC(=O)c2cccs2)c(Br)c1 ?
NadD inh: 25.4*; ABHD5 PLIN5 PPI: 0.4; Rpn11 inh: 3.8; Rin1-Abl PPI inh: -3.3; XiGFP reactiv: 0.1; NadD conf: 9.6

What do the screens show for `COc1ccc(NC(=O)N(C)C[C@H]2Oc3ncc(-c4ccc(C#N)cc4)cc3C(=O)N([C@H](C)CO)C[C@@H]2C)cc1`?
XiGFP reactiv: -0.1

Results for CN(CC(=O)Nc1ccccc1C(F)(F)F)C(=O)CCc1nc2sc3c(c2c(=O)[nH]1)CCCC3 ?
NadD inh: -2.8; ABHD5 PLIN5 PPI: -5.2; Rpn11 inh: 16.6; Rin1-Abl PPI inh: 2.5; XiGFP reactiv: 0.1

Results for COC(=O)c1ccc(NC(=S)NC(=O)c2cc(-c3ccccc3)nc3ccccc23)cc1 ?
NadD inh: 20.8; ABHD5 PLIN5 PPI: 1.8; Rpn11 inh: 2.6; Rin1-Abl PPI inh: 2.9

How did O=C(Nc1ccc(S(=O)(=O)Nc2nccs2)cc1)c1cccc(N2C(=O)c3ccccc3C2=O)c1 do in these assays?
NadD inh: 39.3*; ABHD5 PLIN5 PPI: 0.1; Rpn11 inh: 30.4; Rin1-Abl PPI inh: 0.0; XiGFP reactiv: 0.0; NadD conf: 58.4*

What do the screens show for `Cc1ccc(CNC(=O)c2ccc(N3CCC4(CC3)CC(c3ccccc3)=NO4)c(NC(=O)c3ccc(Cl)c([N+](=O)[O-])c3)c2)cc1`?
NadD inh: 36.4*; ABHD5 PLIN5 PPI: -16.7; Rpn11 inh: -11.9; Rin1-Abl PPI inh: -1.9; XiGFP reactiv: 0.0; NadD conf: -3.5

What do the screens show for `Cc1nc2c(c(=O)n1CCC1=CCCCC1)c1nc3ccccc3nc1n2/N=C/c1ccco1`?
NadD inh: 49.2*; ABHD5 PLIN5 PPI: 5.3; Rpn11 inh: -18.4; Rin1-Abl PPI inh: 3.6; NadD conf: 17.9

What do the screens show for `C(=C\c1ccccc1)/C=N/Nc1nc(N2CCCCC2)nc(N2CCCCC2)n1`?
NadD inh: 35.1*; ABHD5 PLIN5 PPI: -0.9; Rpn11 inh: -4.8; Rin1-Abl PPI inh: -1.0; NadD conf: 17.3

Results for COc1cc(NS(=O)(=O)c2ccc(NC(=S)NC(=O)c3sc4ccccc4c3Cl)cc2)ncn1 ?
NadD inh: 49.6*; ABHD5 PLIN5 PPI: -5.0; Rpn11 inh: 17.0; Rin1-Abl PPI inh: -31.2; XiGFP reactiv: 0.1; NadD conf: 14.4

How did Cc1ccc(S(=O)(=O)Nc2ccc3c(c2)C(=O)N([C@@H](C)CO)C[C@H](C)[C@@H](CN(C)C(=O)Nc2ccc(F)cc2)OCCCC[C@@H](C)O3)cc1 do in these assays?
XiGFP reactiv: 0.1

Results for O=C(CSc1nnc(-c2ccncc2)n1Cc1ccco1)Nc1ccccc1Cl ?
NadD inh: -2.5; ABHD5 PLIN5 PPI: 1.6; Rpn11 inh: -1.6; Rin1-Abl PPI inh: 3.4

How did C[C@@H]1CN([C@@H](C)CO)C(=O)c2cc(C3=CCCC3)cnc2O[C@@H]1CN(C)Cc1ccc(C(=O)O)cc1 do in these assays?
XiGFP reactiv: -0.6

Bioassay records deposited in PubChem BioAssay by several laboratories.
